The subject of data set [1] is Rattus norvegicus. The experiment in a line: Reduction in body weight in genetically obese Zucker rat at 5 mg/kg, po qd. Type of data set: functional. Details: scale not given: the % may be the effect or the level left. In short, it runs like this: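 Zucker fa/fa rats, single-housed on grid floors, sham-dosed with vehicle for at least 5 days, then weight-matched on 2-day baseline. Daily oral dosing at 5 mg/kg, 2 mL/kg, in PEG/methanesulfonic acid (80:20) before the nocturnal feeding phase. Body weight recorded daily over 9 days; mean ± SEM, 9–10 rats/group.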

Data set [2] deals with T1, Cannabinoid receptor 1 (Homo sapiens, UniProt P21554). The experiment in a line: Displacement of [3H]CP-55940 from human CB1 receptor expressed in HEK cells. It is filed as cell-based, HEK293. In short, it runs like this:
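Membranes from HEK 293 cells expressing human CB-1, suspended in ice-cold 50 mM Tris pH 7.4, 2.5 mM EDTA, 5 mM MgCl2, 0.1% fatty acid free BSA; 3.3 µg protein incubated with 0.3 nM [3H]CP 55940 and graded compound, 30 °C, 90 min with shaking, triplicate. Nonspecific binding defined with 10 µM WIN 55212-2; filtration through GF/C, scintillation counting; Ki via Cheng–Prusoff from nonlinear-regression IC50.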

The target of data set [3] is T1, Cannabinoid receptor 1. The experiment in a line: Antagonist activity at CB1 receptor. It is filed as functional.
The next data set deals with Cannabinoid receptor 2 (Homo sapiens, UniProt P34972). The experiment in a line: Displacement of [3H]CP-55940 from human CB2 receptor expressed in HEK cells. It is filed as cell-based, HEK293. In short, it runs like this: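 Membranes from HEK 293 cells expressing human CB-2, in ice-cold 50 mM Tris pH 7.4, 2.5 mM EDTA, 5 mM MgCl2, 0.1% fatty-acid-free BSA. 3.3 µg protein with 0.3 nM [3H]CP 55940 and varying competitor, triplicate, 30 °C for 90 min with shaking. Nonspecific binding with 10 µM WIN 55212-2. Filtration onto GF/C, scintillation counting; Ki from IC50 by Cheng–Prusoff.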
On the technique in general: Displacement assays read how much labelled ligand stays bound in the presence of the test substance.

The subject of data set [4] is Rattus norvegicus. The experiment in a line: Reduction in food intake in fasted-refed Wistar rat at 10 mg/kg, po after 4 hrs. It is filed as functional. On the set-up: scale not given: the % may be the effect or the level left. In short, it runs like this:
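Wistar rats fasted overnight (18 h), then given vehicle or compound orally at 10 mg/kg as a suspension in 30% cyclodextrin, 2 mL/kg, 1 h before re-feeding. Cumulative food intake from pre-weighed jars at 30, 60, 90, 180 and 240 min.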

Data set [5] in a line: Cmax in Wistar rat at 10 mg/kg, po. It is filed as ADME, organism-based. On the set-up: dose 10 mg/kg, route oral. To be noted: in vivo. In short, it runs like this: (§1)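 Male Wistar rats, single oral dose of 10 mg/kg. Plasma exposure measured as Cmax and as AUC over 0–2 h.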
Data set [6] in a line: AUC ( 0 to 2 hrs) in Wistar rat at 10 mg/kg, po. Type of data set: ADME, organism-based. The settings on record: plasma. Details: time < 2 hr, dose 10 mg/kg, route oral. Summed up: as §1

Structures are written as SMILES.

Sequence of Cannabinoid receptor 2 (P34972 whole entry): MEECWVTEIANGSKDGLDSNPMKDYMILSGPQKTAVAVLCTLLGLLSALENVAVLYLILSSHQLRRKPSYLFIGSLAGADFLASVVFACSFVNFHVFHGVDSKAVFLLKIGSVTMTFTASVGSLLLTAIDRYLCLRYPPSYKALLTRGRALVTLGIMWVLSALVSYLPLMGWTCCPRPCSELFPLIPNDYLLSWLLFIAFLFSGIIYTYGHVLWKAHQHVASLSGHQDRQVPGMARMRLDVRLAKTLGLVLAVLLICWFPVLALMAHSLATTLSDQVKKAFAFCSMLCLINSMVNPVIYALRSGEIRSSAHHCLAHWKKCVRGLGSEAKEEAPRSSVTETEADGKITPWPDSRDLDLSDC
T1 sequence (P21554 whole entry): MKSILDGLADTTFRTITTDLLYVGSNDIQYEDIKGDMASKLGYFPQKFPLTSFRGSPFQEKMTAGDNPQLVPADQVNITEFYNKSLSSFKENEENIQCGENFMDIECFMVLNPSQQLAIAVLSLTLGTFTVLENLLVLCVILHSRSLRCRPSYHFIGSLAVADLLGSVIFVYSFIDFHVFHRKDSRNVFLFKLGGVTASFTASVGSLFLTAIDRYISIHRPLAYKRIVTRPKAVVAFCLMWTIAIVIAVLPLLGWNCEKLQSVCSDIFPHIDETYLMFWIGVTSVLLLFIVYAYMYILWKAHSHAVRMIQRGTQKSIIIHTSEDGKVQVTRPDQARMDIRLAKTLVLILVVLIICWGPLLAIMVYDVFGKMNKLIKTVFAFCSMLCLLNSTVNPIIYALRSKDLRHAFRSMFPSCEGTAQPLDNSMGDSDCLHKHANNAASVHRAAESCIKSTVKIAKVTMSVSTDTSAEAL

For `Cc1c(C(=O)NN2CCCCC2)nn(-c2ccc(Cl)cc2Cl)c1-c1ccc(Cl)cc1` [RIMONABANT], in the data set on Rattus norvegicus [1], the Activity is given as -5.6%.
`Cc1c2c(n(-c3ccc(Cl)cc3Cl)c1-c1ccc(N)cc1)CCN(C1CCCCC1)C2=O`: the affinity on Cannabinoid receptor 1 [2] corresponds to a Ki of 920 nM.
Consider `Cc1c2c(n(-c3ccc(Cl)cc3Cl)c1-c1ccc(Cl)cc1)CCN(N1CCCCC1)C2=O`, for which the Ki (as a rule, the dissociation constant of the complex between target and ligand, obtained from inhibition or displacement) on Cannabinoid receptor 1 [2] was 2.2 nM; on Cannabinoid receptor 2 it was 1300 nM. Besides, the antagonist dissociation constant (Kb) (in general, the affinity of an antagonist, worked out from how it opposes an agonist) at Cannabinoid receptor 1 [3] amounted to 12 nM.
Take `Cc1c2c(n(-c3ccc(Cl)cc3Cl)c1-c1cccc(C(F)(F)F)c1)CCN(C1CCCCC1)C2=O`: the IC50 (as a rule, the concentration that gives 50% inhibition) at Cannabinoid receptor 1 [2] is 67 nM.
At Cannabinoid receptor 1 [2], `Cc1c2c(n(-c3c(Cl)cccc3Cl)c1-c1ccc(Cl)cc1)CCN(C1CCCCC1)C2=O` yielded a Ki of 200 nM.
In the case of `Cc1c2c(n(-c3ccc(Cl)cc3Cl)c1-c1cccc(N)c1)CCN(C1CCCCC1)C2=O`, the inhibition constant Ki at Cannabinoid receptor 1 [2] was 450 nM.
At Cannabinoid receptor 1 [2], `Cc1c2c(n(-c3ccc(Cl)cc3Cl)c1-c1ccc(F)cc1)CCN(C1CCCCC1)C2=O` yielded a Ki of 6 nM.
As to `Cc1c2c(n(-c3ccc(Cl)cc3)c1-c1ccc(Cl)cc1)CCN(C1CCCCC1)C2=O`, the Ki at Cannabinoid receptor 1 [2] is over 2500 nM.
Turning to `Cc1c2c(n(-c3ccccc3Cl)c1-c1ccc(Cl)cc1)CCN(C1CCCCC1)C2=O`, the Ki on Cannabinoid receptor 1 [2] is 2.8 nM.
On to `CSc1ccc(-c2c(C)c3c(n2-c2ccc(Cl)cc2Cl)CCN(C2CCCCC2)C3=O)cc1`, for which the Ki at Cannabinoid receptor 1 [2] was over 2500 nM.
In turn, `Cc1c2c(n(-c3ccc(Cl)cc3Cl)c1-c1cc3ccccc3s1)CCN(C1CCCCC1)C2=O` came in with a 50% inhibitory concentration (IC50) at Cannabinoid receptor 1 [2] of 23 nM.
Turning to `COc1ccc(-c2c(C)c3c(n2-c2ccccc2C)CCN(C2CCCCC2)C3=O)cc1`, the IC50 on Cannabinoid receptor 1 [2] is 22 nM.
On to `Cc1cccc(-c2c(C)c3c(n2-c2ccc(Cl)cc2Cl)CCN(C2CCCCC2)C3=O)c1`, for which the IC50 on Cannabinoid receptor 1 [2] amounted to 17 nM.
As to `COc1ccc(-c2c(C)c3c(n2-c2ccc(Cl)cc2Cl)CCN(C2CCCCC2)C3=O)cc1`, the Ki on Cannabinoid receptor 1 [2] is 7.9 nM.
For `COc1ccc(-c2c(C)c3c(n2-c2ccc(Cl)cc2Cl)CCN(C2CCCCC2)C3=O)cc1OC`, at Cannabinoid receptor 1 [2], the affinity corresponds to a Ki of 5.5 nM.
For the compound `Cc1c2c(n(-c3ccc(Cl)cc3Cl)c1-c1cccnc1)CCN(C1CCCCC1)C2=O`, the affinity at Cannabinoid receptor 1 [2] corresponds to a Ki of 390 nM.
Consider `COc1ccc(-c2c(C)c3c(n2-c2ccccc2Cl)CCN(C2CCCCC2)C3=O)cc1`, for which the Ki at Cannabinoid receptor 1 [2] came out at 7.5 nM.
The compound `Cc1cn(-c2ccc(Cl)cc2Cl)c2c1C(=O)N(C1CCCCC1)CC2` came in with a Ki at Cannabinoid receptor 1 [2] of 240 nM.
The compound `Cc1c2c(n(-c3ccc(Cl)cc3Cl)c1-c1ccc(C(=O)O)cc1)CCN(C1CCCCC1)C2=O` displayed a Ki at Cannabinoid receptor 1 [2] of over 2500 nM.
`Cc1c2c(n(-c3ccc(Cl)cc3Cl)c1-c1ccc3c(c1)OCO3)CCN(C1CCCCC1)C2=O`: at Cannabinoid receptor 1 [2], the IC50 came to 12 nM.
For the compound `Cc1ccccc1-n1c2c(c(C)c1-c1ccc(F)cc1)C(=O)N(C1CCCCC1)CC2`, the IC50 at Cannabinoid receptor 1 [2] is 40 nM.
The same measure, in the same setting: the figure for `Cc1ccccc1-n1c2c(c(C)c1-c1ccc(C(F)(F)F)cc1)C(=O)N(C1CCCCC1)CC2` is 9.3 nM.
Take `Cc1ccc(-c2c(C)c3c(n2-c2ccc(Cl)cc2Cl)CCN(C2CCCCC2)C3=O)cc1`: at Cannabinoid receptor 1 [2], the Ki stood at 10 nM.
For `COc1ccc(-c2c(C)c3c(n2-c2ccccc2Cl)CCN(N2CCCCC2)C3=O)cc1`, the Activity in the data set on Rattus norvegicus [4] is 36%; with Rattus norvegicus [1], -3%. Moreover, the inhibition constant (Ki) on Cannabinoid receptor 1 [2] was 20 nM; on Cannabinoid receptor 2, 850 nM. For the same compound, in data set [5], the Cmax (commonly the maximum level reached in the sampled fluid or tissue) was 620 nM. In data set [6], the AUC(0-t) (in general, the area under the concentration-time curve up to a stated or last time point) at 2 h was determined as 0.58 µM·h.
With `Cc1c2c(n(-c3ccc(Cl)cc3)c1-c1ccc(Cl)cc1Cl)CCN(C1CCCCC1)C2=O`, the Ki at Cannabinoid receptor 1 [2] was over 2500 nM.
Regarding `Cc1c2c(n(-c3ccccc3Cl)c1-c1ccc(Cl)cc1)CCN(N1CCCCC1)C2=O`, the Ki at Cannabinoid receptor 1 [2] amounted to 3.5 nM; at Cannabinoid receptor 2 it was 1100 nM.
For `COc1ccc(-c2c(C)c3c(n2-c2ccccc2C)CCN(N2CCCCC2)C3=O)cc1`, the affinity at Cannabinoid receptor 1 [2], expressed as Ki, was 74 nM.
As to `Cc1c2c(n(-c3ccc(Cl)cc3Cl)c1-c1ccsc1)CCN(C1CCCCC1)C2=O`, the IC50 on Cannabinoid receptor 1 [2] was 37 nM.
At Cannabinoid receptor 1 [2], `Cc1c2c(n(-c3ccc(Cl)cc3Cl)c1-c1ccco1)CCN(C1CCCCC1)C2=O` displayed an IC50 of 20 nM.
`C=Cc1ccc(-c2c(C)c3c(n2-c2ccc(Cl)cc2Cl)CCN(C2CCCCC2)C3=O)cc1`: at Cannabinoid receptor 1 [2], the affinity corresponds to a Ki of 9.8 nM.
Consider `Cc1c2c(n(-c3ccc(Cl)cc3Cl)c1-c1ccc(Cl)cc1)CCN(C1CCCCC1)C2=O`, for which the Ki on Cannabinoid receptor 1 [2] was 7.5 nM; at Cannabinoid receptor 2 it was 8300 nM. In addition, the Kb at Cannabinoid receptor 1 [3] amounted to 6.5 nM. In data set [5], this compound showed a Cmax of under 50 nM.
As for `COc1cccc(-c2c(C)c3c(n2-c2ccc(Cl)cc2Cl)CCN(C2CCCCC2)C3=O)c1`, the IC50 at Cannabinoid receptor 1 [2] is 6.8 nM.
`Cc1c2c(n(-c3ccc(Cl)cc3Cl)c1-c1ccccc1)CCN(C1CCCCC1)C2=O` yielded an IC50 on Cannabinoid receptor 1 [2] of 16 nM.
On the same count and under the same terms, the figure for `Cc1c2c(n(-c3ccc(Cl)cc3Cl)c1-c1cccs1)CCN(C1CCCCC1)C2=O` is 19 nM.
Compound `Cc1c2c(n(-c3ccc(Cl)cc3Cl)c1-c1ccc(C(F)(F)F)cc1)CCN(C1CCCCC1)C2=O` yielded a Ki on Cannabinoid receptor 1 [2] of 4.1 nM.

Source of the values: ChEMBL document CHEMBL1143786, “Constrained analogs of CB-1 antagonists: 1,5,6,7-Tetrahydro-4H-pyrrolo[3,2-c]pyridine-4-one derivatives” (Bioorg Med Chem Lett, 2007).
